Screening data as filed in PubChem BioAssay.
CHRM1 antagonist – antagonists of human M1 muscarinic receptor; inhibition, % at 3 µM; CHO-K1 hM1, Fluo-8 calcium fluorescence, ACh EC80 antagonist; 360,000 compounds, 1.3% hits;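 active means percent inhibition above its own plate's cutoff, namely the mean of that plate's compound wells plus 3 SD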;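 further: peak over basal fluorescence ratio during 140 s after agonist addition; 0% = ACh EC80 plus DMSO and 100% = DMSO alone without agonist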
M1 PAM – positive allosteric modulators of human M1 muscarinic receptor | 360,000 compounds, 0.088% hits | P11229 | CHO-K1 hM1, Fluo-8 calcium fluorescence, ACh EC20; 0% = ACh EC20, 100% = maximal ACh | activation, % at 3 µM; in the data active means activation above about 19%, passing the limit was not always enough
TAAR1 antagonist – antagonists of human TAAR1; CHO RD-HGA16 TAAR1, Fluo-8 calcium fluorescence, antagonist; 360,000 compounds, 1.5% hits; inhibition, % at 3 µM;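 active means inhibition above a per-plate cutoff, the mean inhibition of test compounds on that plate plus 3 SD, cut at about 49% in these data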;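 further: 0% = DMSO plus EC80 beta-PEA response and 100% = DMSO alone without agonist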
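System: CHO RD-HGA16 cells bearing hTAAR1. Reagent: EC80 β-phenethylamine stimulus. Schedule: seeding 17-24 h prior, 75-min 37 °C, 30-min RT dye loading. Signal: Fluo-8 intracellular calcium dye fluorescence, real-time kinetic reads. Read-out: % inhibition from peak post-agonist over basal fluorescence ratio. Benchmarks: vehicle wells and EC80 agonist wells. Replicates: n of 1.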
TAAR1 agonist – human TAAR1 agonism. CHO RD-HGA16 TAAR1, Fluo-8 calcium fluorescence; vehicle wells 0%, saturating PEA agonist 100%. activation, % at 3 µM. 360,000 compounds, 0.99% hits. AID 624467;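 active means activation above the mean activation of all test compounds in the run plus 3 SD, cut at about 38% in these data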
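System: CHO-derived RD-HGA16 cells with stable Gα16 and human TAAR1. Times: 17-24 h plating, Fluo-8 75 min 37 °C, 30 min RT. Measured by: calcium-sensitive Fluo-8 signal, excitation 470-495, emission 515-575 nm. Read-out basis: % activation relative to PEA EC100 response. Control set: DMSO and PEA EC100. Repeats: no replicates (n 1).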
HTR2A ag – activates the mouse 5-HT2A serotonin receptor. activation, % at 7.6 µM. 360,000 compounds, 0.66% hits. P35363. CHO-K1 mHTR2A beta-arrestin complementation, luminescence; percent of 30 µM serotonin response;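 active means activation above a run cutoff, the mean activation of all tested compounds plus 3 SD, cut at about 14% in these data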;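 further: 0% = plate median of compound wells and 100% = 30 µM serotonin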
Target sequence (P35363 whole entry, looked up): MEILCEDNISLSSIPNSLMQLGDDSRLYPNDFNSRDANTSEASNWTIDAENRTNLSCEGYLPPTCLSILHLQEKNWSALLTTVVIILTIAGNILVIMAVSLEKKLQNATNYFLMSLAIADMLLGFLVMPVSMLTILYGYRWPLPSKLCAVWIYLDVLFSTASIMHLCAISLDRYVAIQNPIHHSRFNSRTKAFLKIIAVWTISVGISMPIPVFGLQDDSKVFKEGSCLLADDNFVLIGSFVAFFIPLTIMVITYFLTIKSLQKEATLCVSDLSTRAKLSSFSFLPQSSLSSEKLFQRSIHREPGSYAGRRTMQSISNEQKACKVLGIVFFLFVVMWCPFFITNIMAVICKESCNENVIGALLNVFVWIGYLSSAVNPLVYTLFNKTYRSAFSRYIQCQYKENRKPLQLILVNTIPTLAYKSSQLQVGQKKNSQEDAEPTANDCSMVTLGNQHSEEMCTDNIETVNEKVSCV
CHRM1 agonist – agonists of human M1 muscarinic receptor; 360,000 compounds, 0.33% hits; activation, % at 3 µM; P11229; CHO-K1 hM1, Fluo-8 calcium fluorescence, agonist mode; 0% DMSO, 100% acetylcholine EC100; AID 588814;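 active means activation above the run's mean compound activation plus 3 SD, cut at about 16% in these data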;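 further: peak over basal fluorescence ratio within a 140 s kinetic read after compound addition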
* hit, by the source's call; . = no result given. Rows were chosen to be rich in hits. Some 3.9% of all compounds tested hit in one or more screens of this group.

SMILES	CHRM1 antagonist	M1 PAM	TAAR1 antagonist	TAAR1 agonist	HTR2A ag	CHRM1 agonist
C#CCN(C)CC/C=C1\c2ccccc2CSc2ccccc21	79*	-20	4	10	-6	-6
COc1cc2c(C#CCCO)c(-c3ccsc3)oc(=O)c2cc1OC	6	-1	31	8	3	-12
Cc1ccc(NC(=O)Nc2cccc([N+](=O)[O-])c2)cc1F	26	-16	20	7	-4	1
COc1ccc(-n2nnnc2C(c2ccccc2)N2CCN(C/C=C/c3ccccc3)CC2)cc1 (stereo unspecified)	68*	-26	3	-2	-10	-9
CCN=C(Nc1ccc2c(c1)OCO2)SC1CC(=O)N(c2ccc(OC)cc2)C1=O (stereo unspecified)	27*	-7	50*	13	2	0
CCc1nc2ccc(C(=O)N3CCCCC3)cn2c1N(C)CCCc1ccccc1	69*	-25	-17	1	-2	-8
Nc1c(C(=O)c2ccccc2)sc2nsc(SCCN3CCCC3)c12	55*	-26	-5	30	-4	11
O=C(COC(=O)/C=C/c1ccc(Cl)cc1)NCCC1=CCCCC1	-6	3	-5	0	1	-2
OCCC1CN(Cc2nc(-c3ccccc3)cs2)CCN1C1CCCC1 (stereo unspecified)	45*	-24	-17	0	-8	-7
CCOc1ccc(NC(=O)CN(C)C(=O)c2cc(-c3ccc(OC)cc3)nc3ccccc23)cc1OCC	30*	-8	56*	11	1	-2
COc1cccc(-c2nc(NCc3ccccc3)c3ccccc3n2)c1O	-1	2	5	0	-2	-3
Cc1ccccc1C(=O)N[C@H](C(=O)N1CCC[C@H]1C(=O)NCc1ccccc1)c1ccccc1	.	.	-37	2	.	.
CCc1nccn1CCC(=O)NC1CC(C)(C)Cc2c1cnn2-c1cccc(F)c1 (stereo unspecified)	-8	8	-25	1	-5	-6
CCc1nc2ccc(C(=O)N(C)CCN(C)C)cn2c1N(C)CCC(C)C	-6	0	-16	2	0	-9
CN(C)CCCOC(=O)C1c2ccccc2Oc2ccccc21	97*	-25	0	0	-6	-6
COc1cc(C(=O)N/N=C/c2ccc3c(c2)c2ccccc2n3C)ccc1O	-6	1	13	2	-13	-5
Cc1cccc2nc(-c3cccc(NC(=O)Cc4ccccc4)c3)cn12	-6	4	-5	-1	-3	-9
C[C@H](O)[C@@H]1CN2CCc3ccc(-c4ccc5c(c4)OCO5)cc3[C@@H]2C[C@@H]1N(C)C(=O)c1cccc(Cl)c1	.	.	-31	-2	.	.
CCc1nc2ccc(C(=O)NCCCN(C)C)cn2c1N(C)CCCc1ccccc1	10	-12	-5	4	-10	-7
CC(=O)Nc1cccc(OCC(O)Cn2c(C)nc3ccccc32)c1 (stereo unspecified)	3	4	-2	10	-1	-7
CC(C)(C)OC(=O)N1CCCC(C(=O)Nc2cccc(C(=O)NCCCc3ccccc3)c2)C1 (stereo unspecified)	7	-9	49*	10	-8	2
COc1ccccc1C(=O)Nc1nc(-c2ccc(S(=O)(=O)N3CCOCC3)cc2)cs1	57*	-18	69*	31	7	5
COc1cccc(C(=O)Oc2ccc(/C=N/NC(=O)c3ccncc3)cc2OC)c1	-2	1	19	16	1	0
Fc1ccc2c(c1)Sc1ccc(Cl)cc1CC2N1CCN(CCC2OCCO2)CC1 (stereo unspecified)	75*	-26	8	5	-8	-7
COc1ccc(CCNc2ccc(N3C(=O)CC(C)C3=O)cc2[N+](=O)[O-])cc1 (stereo unspecified)	-15	10	17	1	1	0
SMILES	CHRM1 antagonist	M1 PAM	TAAR1 antagonist	TAAR1 agonist	HTR2A ag	CHRM1 agonist
Cc1ccc(-n2sc3cc(F)ccc3c2=O)c(C)c1	-9	-4	7	49*	3	18*
OCCN1CCN(CC/C=C2/c3ccccc3Sc3ccc(Cl)cc32)CC1	10	-19	8	19	-4	-6
O=C(Nc1ccc(N2CCOCC2)cc1)c1cccc(S(=O)(=O)N2CCCCC2)c1	-25	-7	-3	8	1	-3
CN1CCCCC(NC(=O)c2c(F)cccc2F)C1=O (stereo unspecified)	.	.	-5	2	.	.
COCCNC(=S)N1CCC(c2nc(-c3ccc(N(C)C)cc3)no2)CC1	-1	6	-19	12	-6	-4
CCn1c(SCC(=O)OC(C)C)nnc1-c1ccccc1OC	-2	7	3	0	-1	-4
CC(C)C1CC(CCN)(c2ccccc2)CCO1 (stereo unspecified)	74*	-12	-25	1	-6	-5
O=[N+]([O-])c1ccc2nc(/C=C/c3ccc(Cl)cc3)[nH]c2c1	18	-22	53*	4	-5	-2
Clc1ccc(-c2csc(NCC3CCCO3)n2)cc1 (stereo unspecified)	.	.	-17	0	.	.
O=C(Nc1ccc(-c2csc(Nc3ccc(Cl)cc3)n2)cc1)c1cccc(C(F)(F)F)c1	.	.	18	-1	.	.
O=C(CN1C(=O)CSc2ccc(S(=O)(=O)N3CCOCC3)cc21)N1CCCCC1	-15	14	-5	2	0	-1
COc1cc(-c2coc3c(C(=O)NCc4ccc(OC)c(OC)c4)cccc23)ccc1O	30*	-16	66*	12	0	7
O=C(NCCOc1ccccc1)c1cc(C(=O)NCCOc2ccccc2)cc([N+](=O)[O-])c1	22	-16	66*	14	0	3
CCOc1ccc(CN2CCC(Cc3ccccc3)CC2)cc1	58*	-29	-6	26	-6	-8
Cc1cc(N2CCC(C)CC2)nc(SCC(=O)c2ccccc2)n1	18	-12	54*	20	-7	-4
CCN1CCN(c2ccc(S(=O)(=O)N3CCOCC3)cc2NC(=O)c2ccccc2SC)CC1	-10	0	-11	1	-2	24*
S=C(NCc1ccco1)N1CCN(C(c2ccccc2)c2ccccc2)CC1	18*	-18	22	1	-6	-8
CCOC(=O)CC1=CCc2c1ccc(OC)c2OC	0	-3	-2	0	0	-4
CN1CCN(C(=O)c2cc3c(c(-c4cccc(-c5cc6ccccc6o5)c4)n2)[C@H](CCO)N(S(=O)C(C)(C)C)C3)CC1 (stereo partly specified)	-13	-5	50*	21	-2	-2
CCOC(=O)c1c(C)nc2sc(C(=O)Nc3ccc(C(C)=O)cc3)c(N)c2c1-c1ccc(OC)cc1	38*	-9	55*	3	4	-2
